Legend:
Rattus norvegicus [1] = test: In vivo activity against oxotremorine induced tremors in rat (iv)
Cavia porcellus [2] = species: Cavia porcellus; test: In vitro functional studies in guinea pig ileum
Rattus norvegicus [3] = test: […] activity against carbachol-induced colonic spasms in rat (iv); assay type: functional
Procedure, shortened: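 Compounds given iv 2 min before each spasmogen dose. Percent inhibition of pretreatment contractions; ED50 with 95% confidence limits from linear regression of log dose-response curves.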

Cavia porcellus [4] = species: Cavia porcellus; test: In vitro functional studies in guinea pig left atrium; conditions: Cardiac atrium
Rattus norvegicus [5] = test: In vivo activity against oxotremorine induced salivation in rat (iv)
[6] = molecular target: T1, Muscarinic acetylcholine receptor M2 (Rattus norvegicus, UniProt P10980); test: In vitro receptor binding against Muscarinic acetylcholine receptor M2 in rat heart was determined using [3H]NMS
T1 sequence (P10980 whole entry): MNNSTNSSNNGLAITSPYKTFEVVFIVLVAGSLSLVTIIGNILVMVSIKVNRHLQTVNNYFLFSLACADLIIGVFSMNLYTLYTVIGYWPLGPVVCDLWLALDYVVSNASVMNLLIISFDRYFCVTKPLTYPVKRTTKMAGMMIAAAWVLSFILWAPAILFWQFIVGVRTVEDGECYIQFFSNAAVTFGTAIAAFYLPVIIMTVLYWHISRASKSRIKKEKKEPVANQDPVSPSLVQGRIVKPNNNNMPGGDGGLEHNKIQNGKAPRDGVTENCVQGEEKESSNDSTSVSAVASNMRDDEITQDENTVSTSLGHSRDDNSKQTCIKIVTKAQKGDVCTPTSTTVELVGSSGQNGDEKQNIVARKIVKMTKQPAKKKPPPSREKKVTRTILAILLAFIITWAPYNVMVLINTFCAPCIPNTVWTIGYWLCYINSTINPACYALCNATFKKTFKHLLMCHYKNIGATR

[7] = molecular target: Muscarinic acetylcholine receptor M3 (Rattus norvegicus, UniProt P08483); test: In vitro receptor binding against Muscarinic acetylcholine receptor M3 in rat submandibular gland was determined using [3H]NMS
[8] = molecular target: T2, Muscarinic acetylcholine receptor M1 (Rattus norvegicus, UniProt P08482); test: In vitro receptor binding against Muscarinic acetylcholine receptor M1 in rat cerebral cortex was determined using [3H]pirenzepine; assay type: tissue-based
T2 sequence (P08482 whole entry): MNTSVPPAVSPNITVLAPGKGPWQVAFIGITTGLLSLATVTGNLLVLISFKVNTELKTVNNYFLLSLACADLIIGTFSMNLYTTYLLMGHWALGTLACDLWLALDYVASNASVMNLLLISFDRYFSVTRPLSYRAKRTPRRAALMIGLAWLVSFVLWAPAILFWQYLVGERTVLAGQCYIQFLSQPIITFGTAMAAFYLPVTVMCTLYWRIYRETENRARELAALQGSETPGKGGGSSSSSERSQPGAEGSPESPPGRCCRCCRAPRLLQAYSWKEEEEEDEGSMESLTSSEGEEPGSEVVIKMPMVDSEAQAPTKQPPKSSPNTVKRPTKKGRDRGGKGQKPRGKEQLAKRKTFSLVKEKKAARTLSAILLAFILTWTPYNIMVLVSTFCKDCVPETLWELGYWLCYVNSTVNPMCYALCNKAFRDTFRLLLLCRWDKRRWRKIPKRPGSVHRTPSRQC
Procedure, shortened: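 Rat cortex, heart or submandibular gland homogenates in Na+-Mg2+-HEPES pH 7.4, incubated 45 min at 30 °C with radioligand plus varying cold ligand. Separated by centrifugation, pellets washed and counted, in triplicate. KD from IC50 by nonlinear regression with Cheng–Prusoff correction; Hill slopes by linear regression.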

[9] = pKa value was determined; assay type: physicochemical
Procedure, shortened: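 Macroscopic pKa measured by potentiometric titration in water containing a few milliliters of methanol, with a glass electrode.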

Chain of Muscarinic acetylcholine receptor M3 (P08483 whole entry): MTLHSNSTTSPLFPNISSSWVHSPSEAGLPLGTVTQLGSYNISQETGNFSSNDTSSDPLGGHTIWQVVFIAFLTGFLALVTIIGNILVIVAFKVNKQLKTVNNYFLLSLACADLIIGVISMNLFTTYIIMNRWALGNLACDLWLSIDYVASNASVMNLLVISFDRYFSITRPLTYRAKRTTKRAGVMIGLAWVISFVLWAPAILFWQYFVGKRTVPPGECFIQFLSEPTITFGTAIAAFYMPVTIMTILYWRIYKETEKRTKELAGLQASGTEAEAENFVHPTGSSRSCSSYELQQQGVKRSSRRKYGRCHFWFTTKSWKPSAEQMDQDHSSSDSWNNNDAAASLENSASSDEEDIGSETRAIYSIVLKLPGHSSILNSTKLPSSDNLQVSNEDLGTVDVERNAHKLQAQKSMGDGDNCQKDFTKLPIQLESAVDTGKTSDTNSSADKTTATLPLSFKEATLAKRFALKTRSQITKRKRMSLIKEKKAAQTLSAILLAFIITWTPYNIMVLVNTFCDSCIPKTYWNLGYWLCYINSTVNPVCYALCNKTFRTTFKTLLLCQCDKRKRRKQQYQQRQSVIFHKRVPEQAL

Row | Structure (SMILES) | ED50 (Rattus norvegicus [1]) [µg/kg] | Kb (Cavia porcellus [2]) [nM] | ED50 (Rattus norvegicus [3]) [µg/kg] | Kb (Cavia porcellus [4]) [nM] | ED50 (Rattus norvegicus [5]) [µg/kg] | Kd [6] [nM] | Kd [7] [nM] | Kd [8] [nM] | pKa [9]
1 | CCCC[N+]1(C)C2CC(OC(=O)C(CO)c3ccccc3)CC1C1OC12.[Br-] (centres undefined) | > 3000 | 56.3 | 52.9 | 58.4 | 385 | 220 | 220 | 300 | 
2 | C[N+]1(C)C2CC(OC(=O)C(CO)c3ccccc3)CC1C1OC12 (centres undefined) |  | 0.17 |  | 0.38 |  |  |  |  | 
3 | O=C(O[C@@H]1C[C@@H]2N[C@H](C1)[C@@H]1O[C@@H]12)[C@H](CO)c1ccccc1 |  |  |  |  |  |  |  |  | 7.09
4 | CC(=N)N1C2CC(OC(=O)C(CO)c3ccccc3)CC1C1OC12.Cl (centres undefined) | 1700 | 1.55 | 3.9 | 5.02 | 4.1 | 6.7 | 3.5 | 3.4 | 10.7
5 | Cl.N=CN1C2CC(OC(=O)C(CO)c3ccccc3)CC1C1OC12 (centres undefined) | 1300 | 1.68 | 6.1 | 6.55 | 2.45 | 10 | 5 | 3.6 | 9.78
6 | Cl.N=CN1C2CCC1CC(OC(=O)C(CO)c1ccccc1)C2 (centres undefined) | > 10000 | 0.72 | 3.5 | 1.59 | 3.9 | 1.6 | 1.4 | 1.1 | 10.3
7 | Cl.N=C(N)N1C2CC(OC(=O)C(CO)c3ccccc3)CC1C1OC12 (centres undefined) | > 3000 | 5.18 | 18.6 | 16.4 | 18.8 | 23 | 4.5 | 7.5 | 10.8
8 | CC(=N)N1C2CCC1CC(OC(=O)C(CO)c1ccccc1)C2.Cl (centres undefined) | > 10000 | 1.61 | 3.3 | 3.17 | 6.2 | 10 | 3.1 | 2 | 10.9
9 | Cl.N=C(N)N1C2CCC1CC(OC(=O)C(CO)c1ccccc1)C2 (centres undefined) | > 3000 | 1.92 | 9.8 | 3.06 | 5.8 | 11 | 2.5 | 7 | 11.6
10 | C[N+]1(C)[C@@H]2CC[C@H]1C[C@@H](OC(=O)C(CO)c1ccccc1)C2 (some centres undefined) [ATROPINE METHYLBROMIDE] |  | 0.71 |  | 1.29 |  | 2.7 | 2.6 |  | 
11 | CN1[C@@H]2CC[C@H]1C[C@@H](OC(=O)C(CO)c1ccccc1)C2 (some centres undefined) [ATROPINE] | 453 | 3.16 | 4.5 | 0.66 | 8.6 |  |  |  | 
12 | CN1[C@@H]2C[C@@H](OC(=O)[C@H](CO)c3ccccc3)C[C@H]1[C@@H]1O[C@@H]12 [SCOPOLAMINE] | 11 | 0.4 | 5.8 | 0.17 | 2.6 |  |  |  | 
